# Compound activity deposited in PubChem BioAssay by several laboratories.
# MPTP block: mitochondrial permeability transition pore inhibitors, primary screen, biochemical, isolated mouse mitochondria, absorbance; inhibition, % at 10 µM; actives 1.4% (n = 360,000); Ca2+ swelling absorbance, 30 min; AID 602449, 2012;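 active = inhibition of 50% or more, scaled per plate between neutral and stimulator controls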
# TbMetRS inhib: T. brucei MetRS inhibitors, primary screen, biochemical, luminescence | methionyl-tRNA synthetase (Trypanosoma brucei brucei) | inhibition, % at 11.9 µM | actives 0.4% (n = 360,000) | purified T. brucei MetRS, ATP depletion, Kinase-Glo luminescence | AID 624268, 2012;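 active = inhibition above a per-plate cutoff of the control wells' mean inhibition plus 3 SD, cut at about 5.5% in these data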
#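 Material – parasite MetRS enzyme · Medium – HEPES-MgCl2-KCl buffer plus DTT, spermine, BSA, pyrophosphatase · Reagent – ATP, methionine and E. coli bulk tRNA substrates · Times – 15 min enzyme-compound preincubation, 2 h reaction, 10 min detection, 25 °C · Measured by – luminescence of leftover ATP · Evaluation – percent inhibition relative to median high and low control wells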
# CHOP inh: inhibitors of CHOP promoter induction, primary screen, cell-based, unfolded protein response, luciferase reporter | inhibition, % at 10 µM | CHO-K1 CHOP-promoter luciferase, tunicamycin-induced, 15-18 h | AID 2732, 2010 | actives 3.8% (n = 220,000);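 active = compounds that reduced the stress-induced luciferase reporter signal by more than about 70% of percent inhibition, limit read from the data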
# NR3A LBD binder: binders of NR3A ligand-binding domain, primary screen, biophysical, differential scanning fluorimetry, uHTS | Glutamate receptor ionotropic, NMDA 3A (GRIN3A) ligand-binding domain | NR3A LBD differential scanning fluorimetry, Tm shift; 0% = protein alone, 100% = glycine-bound protein | Tm shift relative to glycine control, % at 25 µM | actives 2.5% (n = 340,000) | AID 1259313, 2017;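 active = melting temperature shift of at least 10% of the positive control shift, at one fixed dose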
# WT yeast gro inh: growth inhibition of WT strain, primary screen, mitochondrial fusion inhibitor project, WT and mutant strains, chemical genetic | mitochondrial fusion phenotypic screen | inhibition, % at 10 µM | actives 2.1% (n = 190,000); in the data active = inhibition above about 58%; tested in S. cerevisiae
# EBV gp42 inh: Epstein-Barr virus gp42 inhibitors, primary screen, biochemical, uHTS, fluorescence polarization | Glycoprotein 42 (Epstein-Barr virus (strain AG876)), Q1HVG2 | actives 0.42% (n = 220,000) | Fluorescence polarization binding assay, mP read-out | inhibition, % (tested at 21.74 µM); in the data active = inhibition above about 50%
# Target sequence (Q1HVG2 whole entry, looked up): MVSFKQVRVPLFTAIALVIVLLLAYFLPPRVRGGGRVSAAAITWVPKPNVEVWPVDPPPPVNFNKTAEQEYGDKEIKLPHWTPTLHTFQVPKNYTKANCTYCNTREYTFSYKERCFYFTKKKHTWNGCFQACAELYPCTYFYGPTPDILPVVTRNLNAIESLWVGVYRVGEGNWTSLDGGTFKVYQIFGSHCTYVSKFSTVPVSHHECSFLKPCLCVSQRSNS
# Rh123 counter: fluorescence retest of MPTP screen hits in isolated mitochondria, single concentration; shares compounds with MPTP block; actives 78% (n = 5,000); inhibition, % at 10 µM; membrane potential, Rhodamine 123 fluorescence; in the data active = inhibition above about 22%
# MPTP swell DR: mitochondrial permeability transition pore inhibitors, dose response, biochemical, absorbance, uHTS hits; shares compounds with MPTP block; actives 58% (n = 780); IC50, µM; isolated mitochondria swelling; AID 651561, 2012; in the data active = IC50 below about 20 µM
# MPTP cs DR: fluorescent counter-screen in isolated mitochondria, dose response, counter-screen for MPTP inhibitor project, biochemical, fluorescence, uHTS hits; shares compounds with MPTP block; isolated mitochondria counterscreen, fluorescence read-out; IC50, µM; actives 49% (n = 780); AID 651564, 2012; in the data active = IC50 below about 80 µM
# A number is an active result; n = inactive; x = no result shown; + = active, no number. This is a sample that favours compounds with a hit; in the whole collection about 6.4% have one here.
SMILES,MPTP block,TbMetRS inhib,CHOP inh,NR3A LBD binder,WT yeast gro inh,EBV gp42 inh,Rh123 counter,others
Cc1cc(Br)cc(C=Nc2ccc(N3CCOCC3)cc2)c1O,n,n,x,n,x,x,x,
CCN1CCN(c2cc(-c3ccccc3)nc3cc(-c4cccc(F)c4)nn23)CC1,99,n,n,n,82,n,n,MPTP swell DR=11;MPTP cs DR=n
C=CCn1c(SCC(=O)Nc2ccc(C(=O)OCC)cc2)nnc1-c1sc(N)nc1C,n,n,n,n,n,n,x,
CCn1c(CNC(=O)COc2ccc(C(C)C)cc2)nnc1SCC(=O)Nc1ccccc1C(C)C,53,n,n,n,n,n,57,
CC1OC2(OC1C)C(=O)Nc1ccccc12 (stereo not drawn),+,n,n,n,n,n,n,MPTP swell DR=n;MPTP cs DR=n
O=C(CSc1nnc2ccc(-c3ccccn3)nn12)Nc1cccc(F)c1,n,n,x,x,x,x,x,
COc1cc(/C=N/NC(=O)C2c3ccccc3Oc3ccccc32)ccc1O,83,n,n,n,n,n,n,MPTP swell DR=16;MPTP cs DR=n
Nc1ccc2nc(-c3ccc(Cl)cc3)[nH]c2c1,n,n,n,n,n,n,x,
Fc1cccc(Nc2nc(-c3ccncc3)nc3ccccc23)c1,84.6,n,n,n,n,n,85.2,
Cc1ccc(N2C(=O)CC(N3CCN(c4ccc(F)cc4)CC3)C2=O)c(C)c1 (stereo not drawn),n,n,x,n,x,x,x,
O=C(CCC1CCCC1)N1CCN(C2CCCC2)CC1,n,n,n,n,n,n,x,
Cc1ccc([N+](=O)[O-])cc1N(CC(=O)NC1CCCC1)S(C)(=O)=O,n,n,n,n,n,n,x,
Oc1cc2ccccc2cc1-c1n[nH]c(=S)o1,95.9,n,n,n,n,n,71.1,
Fc1ccc2nc(Nc3nc4c(F)cccc4s3)sc2c1,95.9,n,n,23.2,n,n,46.4,
CCN(CC)C(=O)CSc1nnc(-c2cccnc2)n1Cc1ccccc1,n,n,n,n,n,n,x,
Nc1nonc1-n1nnc(C(=O)N/N=C/c2ccncc2)c1CSc1ccc(Cl)cc1,n,n,x,n,x,x,x,
O=C(Nc1ccncc1)Nc1ccc(Cl)cc1,55,n,x,26,x,x,98,
Cc1cc(C)cc(N(CC(=O)NC2CCCCC2)C(=O)CCC(=O)Nc2cc(C)ccn2)c1,n,n,x,n,x,x,x,
CC(C)(C)N/N=C/c1cc(Cl)cc([N+](=O)[O-])c1O,93,n,n,n,n,n,54,
O=C(CSc1nc(-c2ccco2)cc(C(F)(F)F)n1)Nc1ccc(C(=O)N2CCCCC2)cc1,53.8,n,n,n,n,n,92.4,
O=C(O)c1ccc2c(c1)C(=O)N(c1cccc(-c3nc4ccccc4s3)c1)C2=O,n,n,n,n,n,n,x,
Nc1c(C(=O)Nc2ccccc2)sc2nc(-c3cccnc3)ccc12,x,x,n,x,x,n,x,
O=C(NCc1ccc(F)cc1)C1CCC(=O)N1CCc1ccccc1 (stereo not drawn),n,n,n,n,n,n,x,
O=C(c1ccc(NS(=O)(=O)c2ccc(Cl)cc2)cc1)N1CCOCC1,n,n,x,n,x,x,x,
Cc1nnc(SCc2cccc3ccccc23)s1,n,n,n,n,x,n,x,
SMILES,MPTP block,TbMetRS inhib,CHOP inh,NR3A LBD binder,WT yeast gro inh,EBV gp42 inh,Rh123 counter,others
COc1ccc(-c2csc(NC(=O)CSc3nc(SC)ns3)n2)cc1,65,n,n,n,n,n,74,
CCCCCCCCC(=O)NC(NC(=S)N1CCOCC1)C(Cl)(Cl)Cl (stereo not drawn),88,n,n,n,n,n,86,
CCN(Cc1ccccc1)S(=O)(=O)c1ccc(C(=O)N(CCCN(C)C)c2nc3c(C)c(C)ccc3s2)cc1,81.9,n,x,n,x,x,n,
CCOC(=O)c1sc(NC(=O)CSc2nc(C)cc(C)n2)c(C#N)c1C,58,n,n,n,n,n,40,
Cc1cccc(NC(=O)CSc2nc3ccccc3c3nc(CCc4c(C)n[nH]c4C)nn23)c1,n,n,n,n,n,n,x,
O=C(N/N=C/c1cc([N+](=O)[O-])ccc1O)NC12CC3CC(CC(C3)C1)C2,73.9,n,n,n,n,n,43.8,
Clc1ccc(-c2nnc(CSc3nnc(-c4cccs4)n3Cc3ccccc3)o2)cc1,92,n,n,n,n,n,89,
N#CC1C(=O)Nc2cccnc21 (stereo not drawn),n,n,x,x,x,x,x,
CCOc1ccc(C(=O)CCC(=O)Nc2cc(C)ccn2)cc1,n,n,x,n,x,x,x,
CN1CCN(C2CCCCC2NS(=O)(=O)c2ccccc2)CC1 (stereo not drawn),n,n,x,n,x,x,x,
COc1ccc(NC(=O)c2ccco2)cc1NC(=O)c1c(OC)cccc1OC,n,n,x,n,x,x,x,
CN1CCN(C(c2ccc(Br)cc2)c2cc(Cl)c3cccnc3c2O)CC1 (stereo not drawn),76,n,x,34,x,x,n,
O=C(Nc1cccc(C(F)(F)F)c1)c1sc(Cl)nc1C(F)(F)F,83,n,x,n,x,x,77,
COc1ccc(C(CNC(=O)c2oc3cc(Br)ccc3c2C)N2CCCCC2)cc1 (stereo not drawn),n,n,x,n,x,x,x,
COc1ccc2cc(C(=O)NCCc3ccccc3)[nH]c2c1,n,n,x,n,x,x,x,
COc1ccc(-c2csc(NC(CO)c3nc4ccccc4n3Cc3ccc(C)cc3)n2)cc1 (stereo not drawn),n,n,x,n,x,x,x,
CC(O)CNCCCOc1ccc(Cl)cc1C(C)(C)C (stereo not drawn),74,n,n,n,n,n,n,MPTP swell DR=5;MPTP cs DR=n
NS(=O)(=O)c1cccc(NC(=O)COC(=O)c2ccccc2C(=O)c2ccccc2)c1,n,n,x,n,x,x,x,
O=C1c2cc(Br)ccc2N(Cc2ccc(Br)cc2)S(=O)(=O)C1c1cc(Cl)c(Cl)cc1[N+](=O)[O-] (stereo not drawn),66,n,x,n,x,x,n,
N#CCSc1n[nH]c2nc3c(c(=O)n12)C1(CCCCC1)Cc1ccccc1-3,70,n,n,n,x,n,64,
